Assay results taken from ChEMBL document CHEMBL1156239, “Synthesis, anticonvulsant and antimicrobial activities of some new 2-acetylnaphthalene derivatives” (Bioorg Med Chem, 2010).
≈ marks a conversion by molar mass, not a printed value. Calls of active or inactive are those of the source. No cut-off for these calls is given here.

Key:
Mus musculus [1] = test: Anticonvulsant activity in ip dosed CF1 mouse assessed as inhibition of maximal electroshock-induced seizures after 0.5 hrs; type: functional
Mus musculus [2] = test: Anticonvulsant activity in ip dosed CF1 mouse assessed as inhibition of ScM-induced seizures after 5 hrs; type: functional
[3] = Neurotoxicity in ip dosed CF1 mouse after 0.25 hrs by rotarod test; type: toxicity, organism-based; details: in vivo
Outline: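 TD50 was determined at the time of peak effect in male albino animals. Compound was suspended in 0.5% methylcellulose and given ip. Neurotoxicity was read by rotarod in CF#1 mice and by positional sense, gait and stance in Sprague-Dawley rats. Groups of at least 8 received graded doses spanning 0–100% toxicity.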

Mus musculus [4] = test: Anticonvulsant activity in CF1 mouse assessed as inhibition of maximal electroshock-induced seizures at 30 mg/kg, ip after 0.5 hrs; type: functional, organism-based; set-up: dose 30 mg/kg
Outline: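 Male albino CF#1 mice (18–25.5 g), compound suspended in 0.5% methylcellulose, given ip 0.5 h or 4 h before test. Eyes treated with 0.5% tetracaine HCl in saline; corneal-type MES at 60 Hz, 50 mA for 0.2 s; protection scored as animals protected/tested.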

Rattus norvegicus [5] = test: Neurotoxicity in Sprague-Dawley rat at 30 mg/kg, po after 4 hrs by rotarod test; type: toxicity, organism-based; set-up: dose 30 mg/kg, route oral; details: in vivo
Candida parapsilosis = test: Antifungal activity against Candida parapsilosis ATCC 22019 after 48 hrs by broth microdilution method; type: functional; details: Lodderomyces parapsilosis, ATCC 22019, 48 h
Rattus norvegicus [6] = test: Neurotoxicity in Sprague-Dawley rat at 30 mg/kg, ip after 4 hrs by rotarod test; type: toxicity, organism-based; set-up: dose 30 mg/kg, route intraperitoneal; details: in vivo
Rattus norvegicus [7] = test: Anticonvulsant activity in rat assessed as inhibition of hippocampal kindle-stimulated seizures at 300 mg/kg, ip; type: functional, organism-based; set-up: dose 300 mg/kg; details: Hippocampus
Outline: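 Hippocampal kindled rat model; single animal given 300 mg/kg ip.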

Rattus norvegicus [8] = test: Neurotoxicity in Sprague-Dawley rat at 30 mg/kg, po after 1 hr by rotarod test; type: toxicity, organism-based; set-up: dose 30 mg/kg, route oral; details: in vivo
Mus musculus [9] = test: Neurotoxicity in CF1 mouse assessed as time to peak effect for ability to grasp rotarod at 150 mg/kg, ip by rotarod test; type: toxicity, organism-based; set-up: dose 150 mg/kg, route intraperitoneal; details: in vivo
Escherichia coli = test: Antibacterial activity against Escherichia coli ATCC 25922 after 24 hrs by broth microdilution method; type: functional; details: ATCC 25922, 24 h
Outline: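 Broth microdilution in Mueller Hinton broth; compound stocks in DMSO, diluted into test medium. Plates incubated at 35 °C and read visually after 24 h. MIC taken as lowest concentration preventing visible growth. Ampicillin reference.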

Rattus norvegicus [10] = test: Neurotoxicity in Sprague-Dawley rat at 30 mg/kg, po after 2 hrs by rotarod test; type: toxicity, organism-based; set-up: dose 30 mg/kg, route oral; details: in vivo
Rattus norvegicus [11] = test: Neurotoxicity in Sprague-Dawley rat at 30 mg/kg, ip after 0.25 hrs by rotarod test; type: toxicity, organism-based; set-up: dose 30 mg/kg, route intraperitoneal; details: in vivo
Rattus norvegicus [12] = test: Neurotoxicity in Sprague-Dawley rat at 30 mg/kg, ip after 0.5 hrs by rotarod test; type: toxicity, organism-based; set-up: dose 30 mg/kg, route intraperitoneal; details: in vivo

Structure (SMILES): CC(C)CC(=O)OC(Cn1ccnc1)c1ccc2ccccc2c1 (centres undefined)
- ED50 (Mus musculus [1]): 38.5 mg/kg
- ED50 (Mus musculus [2]): > 138 mg/kg
- TD50 at 0.25 h [3]: 124 mg/kg
- inhibition (Mus musculus [4]): inactive
- Activity (Rattus norvegicus [5]): Non-toxic
- MIC (Candida parapsilosis): 64 µg/mL (≈ 199 µM)
- Activity (Rattus norvegicus [6]): Non-toxic
- inhibition (Rattus norvegicus [7]): inactive
- Activity (Rattus norvegicus [8]): Non-toxic
- Time (Mus musculus [9]): 0.25 h
- MIC (Escherichia coli): > 1020 µg/mL
- Activity (Rattus norvegicus [10]): Non-toxic
- Activity (Rattus norvegicus [11]): Non-toxic
- Activity (Rattus norvegicus [12]): Non-toxic
